Measured values as given in ChEMBL document CHEMBL2424563, “Semisynthesis of mallotus B from rottlerin: evaluation of cytotoxicity and apoptosis-inducing activity” (J Nat Prod, 2013).

The compounds below were run on HL-60 (assay: Cell cycle arrest in human HL60 cells assessed as accumulation at G2 phase at 40 uM after 24 hrs by propidium iodide staining-based FACS flow cytometric analysis (reference value: 1%)).
Assay type: functional
How it was run: (§1)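 HL-60 cells seeded at 0.44 × 10^6/mL and exposed to 10, 20, 30 or 40 μM for 24 h. Cells were pelleted at 400g, washed in ice-cold PBS and fixed overnight in ice-cold 70% ethanol at 4 °C. They were treated with RNase (0.2 mg/mL) for 1 h at 37 °C, then stained with PI (10 μg/mL) for 30 min in the dark. Flow cytometry collected 10 000 events (FL2-A vs FL2-W). Sub-G0, G1, S and G2 fractions were fitted by modelling software.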
Work on CC(=O)c1c(O)c(C)c(O)c(Cc2c(O)c3c(c(C(=O)/C=C/c4ccccc4)c2O)OC(C)(C)C=C3)c1O [ROTTLERIN] yielded an Activity of 4%.

What follows are compounds tested on HL-60 (assay: Cell cycle arrest in human HL60 cells assessed as accumulation at S phase at 40 uM after 24 hrs by propidium iodide staining-based FACS flow cytometric analysis (reference value: 54%)).
Assay type: functional
How it was run: as §1
Work on CC(=O)c1c(O)c(C)c(O)c(Cc2c(O)c3c(c(C(=O)/C=C/c4ccccc4)c2O)OC(C)(C)C=C3)c1O [ROTTLERIN] yielded an Activity of 63%.

The compounds below were run on HL-60 (assay: Cell cycle arrest in human HL60 cells assessed as accumulation at G1 phase at 40 uM after 24 hrs by propidium iodide staining-based FACS flow cytometric analysis (reference value: 45%)).
Assay type: functional
How it was run: as §1
Compound CC(=O)c1c(O)c(C)c(O)c(Cc2c(O)c3c(c(C(=O)/C=C/c4ccccc4)c2O)OC(C)(C)C=C3)c1O [ROTTLERIN] has an Activity of 33%.

These compounds were tested on HL-60 (assay: Cell cycle arrest in human HL60 cells assessed as accumulation at G2 phase at 30 uM after 24 hrs by propidium iodide staining-based FACS flow cytometric analysis (reference value: 1%)).
Assay type: functional
How it was run: as §1
For CC(=O)c1c(O)c(C)c(O)c(Cc2c(O)c3c(c(C(=O)/C=C/c4ccccc4)c2O)OC(C)(C)C=C3)c1O [ROTTLERIN], the Activity was 12%.

What follows are compounds tested on HL-60 (assay: Cell cycle arrest in human HL60 cells assessed as accumulation at sub-G0 phase at 40 uM after 24 hrs by propidium iodide staining-based FACS flow cytometric analysis (reference value: 3%)).
Assay type: functional
How it was run: as §1
With CC(=O)c1c(O)c(C)c(O)c(Cc2c(O)c3c(c(C(=O)/C=C/c4ccccc4)c2O)OC(C)(C)C=C3)c1O [ROTTLERIN] the Activity was 84%.

The compounds below were run on HL-60 (assay: Cell cycle arrest in human HL60 cells assessed as accumulation at S phase at 30 uM after 24 hrs by propidium iodide staining-based FACS flow cytometric analysis (reference value: 54%)).
Assay type: functional
How it was run: as §1
Compound CC(=O)c1c(O)c(C)c(O)c(Cc2c(O)c3c(c(C(=O)/C=C/c4ccccc4)c2O)OC(C)(C)C=C3)c1O [ROTTLERIN] has an Activity of 46%.

The compounds below were run on HL-60 (assay: Cell cycle arrest in human HL60 cells assessed as accumulation at G1 phase at 30 uM after 24 hrs by propidium iodide staining-based FACS flow cytometric analysis (reference value: 45%)).
Assay type: functional
How it was run: as §1
With CC(=O)c1c(O)c(C)c(O)c(Cc2c(O)c3c(c(C(=O)/C=C/c4ccccc4)c2O)OC(C)(C)C=C3)c1O [ROTTLERIN] the Activity was 42%.

These compounds were tested on HL-60 (assay: Cell cycle arrest in human HL60 cells assessed as accumulation at sub-G0 phase at 30 uM after 24 hrs by propidium iodide staining-based FACS flow cytometric analysis (reference value: 3%)).
Assay type: functional
How it was run: as §1
CC(=O)c1c(O)c(C)c(O)c(Cc2c(O)c3c(c(C(=O)/C=C/c4ccccc4)c2O)OC(C)(C)C=C3)c1O [ROTTLERIN] gave an Activity of 80%.

Each compound was assayed on HL-60 (assay: Cell cycle arrest in human HL60 cells assessed as accumulation at G2 phase at 20 uM after 24 hrs by propidium iodide staining-based FACS flow cytometric analysis (reference value: 1%)).
Assay type: functional
How it was run: as §1
With CC(=O)c1c(O)c(C)c(O)c(Cc2c(O)c3c(c(C(=O)/C=C/c4ccccc4)c2O)OC(C)(C)C=C3)c1O [ROTTLERIN] the Activity was 12%.

These compounds were tested on HL-60 (assay: Cell cycle arrest in human HL60 cells assessed as accumulation at S phase at 20 uM after 24 hrs by propidium iodide staining-based FACS flow cytometric analysis (reference value: 54%)).
Assay type: functional
How it was run: as §1
For CC(=O)c1c(O)c(C)c(O)c(Cc2c(O)c3c(c(C(=O)/C=C/c4ccccc4)c2O)OC(C)(C)C=C3)c1O [ROTTLERIN], the Activity was 31%.

These compounds were tested on HL-60 (assay: Cell cycle arrest in human HL60 cells assessed as accumulation at G1 phase at 20 uM after 24 hrs by propidium iodide staining-based FACS flow cytometric analysis (reference value: 45%)).
Assay type: functional
How it was run: as §1
Work on CC(=O)c1c(O)c(C)c(O)c(Cc2c(O)c3c(c(C(=O)/C=C/c4ccccc4)c2O)OC(C)(C)C=C3)c1O [ROTTLERIN] yielded an Activity of 58%.

What follows are compounds tested on HL-60 (assay: Cell cycle arrest in human HL60 cells assessed as accumulation at sub-G0 phase at 20 uM after 24 hrs by propidium iodide staining-based FACS flow cytometric analysis (reference value: 3%)).
Assay type: functional
How it was run: as §1
In the case of CC(=O)c1c(O)c(C)c(O)c(Cc2c(O)c3c(c(C(=O)/C=C/c4ccccc4)c2O)OC(C)(C)C=C3)c1O [ROTTLERIN], the Activity is reported as 64%.

What follows are compounds tested on HL-60 (assay: Cell cycle arrest in human HL60 cells assessed as accumulation at G2 phase at 10 uM after 24 hrs by propidium iodide staining-based FACS flow cytometric analysis (reference value: 1%)).
Assay type: functional
How it was run: as §1
For CC(=O)c1c(O)c(C)c(O)c(Cc2c(O)c3c(c(C(=O)/C=C/c4ccccc4)c2O)OC(C)(C)C=C3)c1O [ROTTLERIN], the Activity was 7%.

Each compound was assayed on HL-60 (assay: Cell cycle arrest in human HL60 cells assessed as accumulation at S phase at 10 uM after 24 hrs by propidium iodide staining-based FACS flow cytometric analysis (reference value: 54%)).
Assay type: functional
How it was run: as §1
With CC(=O)c1c(O)c(C)c(O)c(Cc2c(O)c3c(c(C(=O)/C=C/c4ccccc4)c2O)OC(C)(C)C=C3)c1O [ROTTLERIN] the Activity was 26%.

The compounds below were run on HL-60 (assay: Cell cycle arrest in human HL60 cells assessed as accumulation at G1 phase at 10 uM after 24 hrs by propidium iodide staining-based FACS flow cytometric analysis (reference value: 45%)).
Assay type: functional
How it was run: as §1
Compound CC(=O)c1c(O)c(C)c(O)c(Cc2c(O)c3c(c(C(=O)/C=C/c4ccccc4)c2O)OC(C)(C)C=C3)c1O [ROTTLERIN] has an Activity of 67%.

These compounds were tested on HL-60 (assay: Cell cycle arrest in human HL60 cells assessed as accumulation at sub-G0 phase at 10 uM after 24 hrs by propidium iodide staining-based FACS flow cytometric analysis (reference value: 3%)).
Assay type: functional
How it was run: as §1
In the case of CC(=O)c1c(O)c(C)c(O)c(Cc2c(O)c3c(c(C(=O)/C=C/c4ccccc4)c2O)OC(C)(C)C=C3)c1O [ROTTLERIN], the Activity is reported as 19.6%.
